Active and inactive are the calls of the source. The rule behind the calls is not given here.

Holding throughout (type): functional
Assay [1] deals with MCF7. The assay can be described thus: Antiproliferative activity against human MCF7 cells assessed as inhibition of cell growth at 1 X 10^-5 M measured for 48 hrs by sulforhodamine B assay relative to control. Particulars: MCF7, 48 h, dose 1 10^-5M. A digest of the protocol:
(§1)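 NCI one-dose screen. Cells were seeded at 5000-40000/well in RPMI 1640 with 5% FBS and 2 mM L-glutamine and preincubated 24 h at 37 °C in 5% CO2. Compound was added at 10⁻⁵ M for 48 h. Cells were then fixed with 10% TCA, stained with sulforhodamine B, washed with 1% acetic acid, solubilized in 10 mM Tris and read as OD at 510 nm.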
(In SRB staining, fixed cells bind dye roughly in proportion to their protein.)

Assay [2] has as its system MDA-MB-231. The assay can be described thus: Antiproliferative activity against human MDA-MB-231 cells assessed as inhibition of cell growth at 1 X 10^-5 M measured for 48 hrs by sulforhodamine B assay relative to control. Particulars: MDA-MB-231, 48 h, dose 1 10^-5M. The method in brief: as §1
Assay [3] relates to Hs-578T. Description: Antiproliferative activity against human Hs-578T cells assessed as inhibition of cell growth at 1 X 10^-5 M measured for 48 hrs by sulforhodamine B assay relative to control. Particulars: dose 1 10^-5M. A digest of the protocol:
as §1

For assay [4], the system named is BT-549. Description: Antiproliferative activity against human BT-549 cells assessed as inhibition of cell growth at 1 X 10^-5 M measured for 48 hrs by sulforhodamine B assay relative to control. To be noted: BT-549, 48 h, dose 1 10^-5M. A digest of the protocol:
as §1

Assay [5] has as its system T47D. The assay can be described thus: Antiproliferative activity against human T47D cells assessed as inhibition of cell growth at 1 X 10^-5 M measured for 48 hrs by sulforhodamine B assay relative to control. To be noted: dose 1 10^-5M. A digest of the protocol:
as §1

For assay [6], the system named is MDA-MB-468. The assay can be described thus: Antiproliferative activity against human MDA-MB-468 cells assessed as inhibition of cell growth at 1 X 10^-5 M measured for 48 hrs by sulforhodamine B assay relative to control. Particulars: MDA-MB-468, 48 h, dose 1 10^-5M. The method in brief:
as §1

In assay [7] the test system is MCF7. Description: Anticancer activity against human MCF7 cells measured at 48 hrs. The method in brief: (§2)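 NCI DTP five-dose screen on the breast subpanel: compound at 0.01, 0.1, 1, 10 and 100 μM for 48 h. Cell density read by sulforhodamine B (protein content). GI50, TGI and LC50 were derived from the T, T0 and C optical densities using the NCI formulas.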
The test system of assay [8] is MDA-MB-231. The assay can be described thus: Anticancer activity against human MDA-MB-231 cells measured at 48 hrs. The method in brief: as §2
The test system of assay [9] is Hs-578T. The assay can be described thus: Anticancer activity against human Hs-578T cells measured at 48 hrs. The method in brief:
as §2

Assay [10] relates to BT-549. Description: Anticancer activity against human BT-549 cells measured at 48 hrs. The method in brief:
as §2

For assay [11], the system named is T47D. Description: Anticancer activity against human T47D cells measured at 48 hrs. Particulars: for CC50: read-out: LC50 (the source's name). A digest of the protocol: as §2
Assay [12] has as its system MDA-MB-468. The assay can be described thus: Anticancer activity against human MDA-MB-468 cells measured at 48 hrs. A digest of the protocol: as §2
For assay [13], the system named is MDA-MB-231. Description: Antiproliferative activity against human wild type MDA-MB-231 cells assessed as inhibition of cell growth at 10 to 30 uM measured for 24 hrs by trypan blue staining based MTT assay. Particulars: dose 10-30 µM. The method in brief: (§3)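 MDA cell lines were treated with 5-iodotubercidin (1 μM or 3 μM) or with test compound (10 μM or 30 μM). Drugs were dissolved in 0.225% DMSO, which also served as vehicle control. Proliferation was measured by Trypan Blue cell counting every 24 h for several consecutive days after seeding. MTT viability compared wild-type and mutant cells.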
For orientation: Formazan colour is commonly taken as a measure of viable cells.

The subject of assay [14] is MDA-MB-231. Description: Antiproliferative activity against human wild type MDA-MB-231 cells assessed as inhibition of cell growth at 10 to 30 uM measured for 24 hrs in presence of 5-Iodotubercidin by trypan blue staining based MTT assay. To be noted: dose 10-30 µM. The method in brief:
as §3

The test system of assay [15] is MDA-MB-231. Description: Antiproliferative activity against human wild type MDA-MB-231 cells assessed as inhibition of cell growth at 10 uM measured at 24 to 96 hrs by trypan blue staining based MTT assay. Particulars: time 24-96 hrs. The method in brief: as §3
For assay [16], the system named is MDA-MB-231. The assay can be described thus: Antiproliferative activity against human wild type MDA-MB-231 cells assessed as inhibition of cell growth at 3 uM measured at 24 hrs by trypan blue staining based MTT assay. A digest of the protocol:
as §3

Assay [17] relates to MDA-MB-231. The assay can be described thus: Antiproliferative activity against human wild type MDA-MB-231 cells assessed as inhibition of cell growth at 3 uM measured at 24 hrs in presence of 5-Iodotubercidin by trypan blue staining based MTT assay. The method in brief: as §3
For assay [18], the system named is MDA-MB-231. Description: Antiproliferative activity against human wild type MDA-MB-231 cells assessed as inhibition of cell growth at 3 uM measured at 96 hrs by trypan blue staining based MTT assay. The method in brief: as §3
Assay [19] concerns MDA-MB-231. The assay can be described thus: Antiproliferative activity against human ADK-L knockdown MDA-MB-231 cells assessed as inhibition of cell growth at 1 to 3 uM measured at 24 hrs in presence of 5-iodotubercidin by trypan blue staining based MTT assay. Particulars: dose 1-3 µM. A digest of the protocol:
as §3

Assay [20] concerns MDA-MB-231. Description: Antiproliferative activity against human wild type MDA-MB-231 cells assessed as inhibition of cell growth at 3 uM measured at 48 hrs by trypan blue staining based MTT assay. The method in brief: as §3
Assay [21] concerns MDA-MB-231. The assay can be described thus: Antiproliferative activity against human ADK-L knockdown MDA-MB-231 cells assessed as inhibition of cell growth at 1 to 3 uM measured at 24 hrs by trypan blue staining based MTT assay. To be noted: dose 1-3 µM. The method in brief:
as §3

In general, inhibition refers to the change of the read-out against control, counted positive when it falls. Usually GI50 stands for the concentration that inhibits growth by half. For orientation: TGI means the concentration giving total growth inhibition. Low values mean greater sensitivity of the cells, high ones lower sensitivity of the cells. With `c1ccc(-c2nc(N3CCNCC3)c3oc(-c4ccccc4)nc3n2)cc1`, the inhibition at 10 µM in assay [1] turned out to be 162%; in assay [2] it was 187%; in [3], 161%; in assay [4], 106%; in assay [5], 142%; in assay [6] it was 174%. Moreover, the GI50 in assay [7] amounted to 1.48 µM; in assay [8], 1.76 µM; in assay [9], 1.88 µM; in [10] it was 1.77 µM; in [11], 2.1 µM; in assay [12] it was 1.73 µM. The same compound showed an LC50 (concentration giving 50% net cell kill) in assay [7] of 7.4 µM. Moreover, the TGI in [7] came to 3.31 µM; in assay [8], 3.28 µM; in assay [9], 4.07 µM; in [10], 3.41 µM; in [11], 4.95 µM; in assay [12], 3.42 µM. Moreover, the LC50 (concentration killing 50% of starting cells) in assay [8] came to 6.1 µM. Further, the LC50 (50% lethal concentration) in assay [9] was 8.8 µM. Also, the CC50 in assay [11] is greater than 100 µM. For the same compound, the outcome in assay [13], in assay [14], in assay [15], in assay [16], in assay [17] and in assay [19] was Active. Also, in assay [18], the outcome was inactive.

`Nc1ncnc2c1c(I)cn2[C@@H]1O[C@H](CO)[C@@H](O)[C@H]1O`: the result in assay [20] and in assay [21] was Active.

Regarding `Cc1ccc(-c2nc3nc(-c4ccc(F)cc4)nc(N4CCCNCC4)c3o2)cc1`, the inhibition at 10 µM was determined as 172% in assay [1]; 185% in assay [2]; 176% in [3]; 177% in assay [4]; 164% in [5]; 176% in assay [6]. In addition, the GI50 was found to be 1.23 µM in [7]; 1.63 µM in [8]; 1.78 µM in assay [9]; 1.66 µM in assay [10]; 1.85 µM in assay [11]; 1.58 µM in assay [12]. For the same compound, the LC50 (concentration giving 50% net cell kill) came to 7.14 µM in assay [7], 6.85 µM in [10] and 6.41 µM in [12]. The total growth inhibition concentration (TGI) came out at 2.96 µM in assay [7]; 3.11 µM in [8]; 3.69 µM in [9]; 3.37 µM in assay [10]; 3.94 µM in assay [11]; 3.18 µM in assay [12]. Further, the LC50 (concentration killing 50% of starting cells) in [8] was determined as 5.91 µM. This compound came in with an LC50 (50% lethal concentration) in assay [9] of 7.63 µM.

`Cc1ccc(-c2nc3nc(-c4ccc(F)cc4)nc(N4CCNCC4)c3o2)cc1`: the inhibition at 10 µM was found to be 174% in [1]; 129% in assay [2]; 106% in [3]; 1% in assay [4]; 127% in assay [5]; 46% in [6]. Also, the GI50 in [7] came out at 1.66 µM; in assay [8], 1.86 µM; in [9] it was 2.06 µM; in [10] it was 13.6 µM; in assay [11], 2.3 µM; in [12] it was 1.74 µM. Also, the LC50 (concentration giving 50% net cell kill) was found to be 7.4 µM in [7], 66.8 µM in [10] and 6.56 µM in assay [12]. The TGI in assay [7] is 3.51 µM; in assay [8], 3.63 µM; in [9], 5.12 µM; in assay [10], 30.1 µM; in assay [11], 6.92 µM; in assay [12] it was 3.38 µM. In [8], this compound showed an LC50 (concentration killing 50% of starting cells) of 7.09 µM. Also, the LC50 (50% lethal concentration) in assay [9] came out at 37 µM. In assay [11], the CC50 is greater than 100 µM.

Values taken from ChEMBL document CHEMBL5252671, “Design, synthesis and evaluation of the anti-breast cancer activity of 1,3-oxazolo[4,5-d]pyrimidine and 1,3-oxazolo[5,4-d]pyrimidine derivatives” (2023).
